Test results from ChEMBL document CHEMBL5653631, “A Potent and Selective ULK1 Inhibitor Suppresses Autophagy and Sensitizes Cancer Cells to Nutrient Stress” (iScience, 2018).
One block for each compound: values may come before it.

Tests used:
[1] = target: Serine/threonine-protein kinase PLK2 (Homo sapiens) (UniProt Q9NYY3); assay: Inhibition of human recombinant PLK2 at 500 nM in presence of ATP by radiometric assay relative to control
[2] = target: Casein kinase I isoform gamma-3 (Homo sapiens) (UniProt Q9Y6M4); assay: Inhibition of human recombinant CK1g3 at 500 nM in presence of ATP by radiometric assay relative to control
Casein kinase I isoform gamma-3 (Homo sapiens), sequence (Q9Y6M4 whole entry, looked up, canonical isoform): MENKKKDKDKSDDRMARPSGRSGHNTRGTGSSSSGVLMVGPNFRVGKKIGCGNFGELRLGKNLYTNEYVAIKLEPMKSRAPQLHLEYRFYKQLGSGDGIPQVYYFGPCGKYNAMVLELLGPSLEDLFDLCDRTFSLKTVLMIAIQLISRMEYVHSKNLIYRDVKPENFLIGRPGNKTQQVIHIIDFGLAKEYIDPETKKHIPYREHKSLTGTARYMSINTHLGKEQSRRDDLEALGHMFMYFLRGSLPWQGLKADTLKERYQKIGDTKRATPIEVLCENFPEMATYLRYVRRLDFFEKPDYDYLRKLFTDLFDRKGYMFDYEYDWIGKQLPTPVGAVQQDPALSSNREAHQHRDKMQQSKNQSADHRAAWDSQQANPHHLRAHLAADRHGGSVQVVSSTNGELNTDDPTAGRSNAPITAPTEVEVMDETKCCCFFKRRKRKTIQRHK

[3] = target: Homeodomain-interacting protein kinase 1 (Homo sapiens) (UniProt Q86Z02); assay: Inhibition of human recombinant HIPK1 at 500 nM related to control ULK1
Homeodomain-interacting protein kinase 1 (Homo sapiens), sequence (Q86Z02 whole entry, looked up): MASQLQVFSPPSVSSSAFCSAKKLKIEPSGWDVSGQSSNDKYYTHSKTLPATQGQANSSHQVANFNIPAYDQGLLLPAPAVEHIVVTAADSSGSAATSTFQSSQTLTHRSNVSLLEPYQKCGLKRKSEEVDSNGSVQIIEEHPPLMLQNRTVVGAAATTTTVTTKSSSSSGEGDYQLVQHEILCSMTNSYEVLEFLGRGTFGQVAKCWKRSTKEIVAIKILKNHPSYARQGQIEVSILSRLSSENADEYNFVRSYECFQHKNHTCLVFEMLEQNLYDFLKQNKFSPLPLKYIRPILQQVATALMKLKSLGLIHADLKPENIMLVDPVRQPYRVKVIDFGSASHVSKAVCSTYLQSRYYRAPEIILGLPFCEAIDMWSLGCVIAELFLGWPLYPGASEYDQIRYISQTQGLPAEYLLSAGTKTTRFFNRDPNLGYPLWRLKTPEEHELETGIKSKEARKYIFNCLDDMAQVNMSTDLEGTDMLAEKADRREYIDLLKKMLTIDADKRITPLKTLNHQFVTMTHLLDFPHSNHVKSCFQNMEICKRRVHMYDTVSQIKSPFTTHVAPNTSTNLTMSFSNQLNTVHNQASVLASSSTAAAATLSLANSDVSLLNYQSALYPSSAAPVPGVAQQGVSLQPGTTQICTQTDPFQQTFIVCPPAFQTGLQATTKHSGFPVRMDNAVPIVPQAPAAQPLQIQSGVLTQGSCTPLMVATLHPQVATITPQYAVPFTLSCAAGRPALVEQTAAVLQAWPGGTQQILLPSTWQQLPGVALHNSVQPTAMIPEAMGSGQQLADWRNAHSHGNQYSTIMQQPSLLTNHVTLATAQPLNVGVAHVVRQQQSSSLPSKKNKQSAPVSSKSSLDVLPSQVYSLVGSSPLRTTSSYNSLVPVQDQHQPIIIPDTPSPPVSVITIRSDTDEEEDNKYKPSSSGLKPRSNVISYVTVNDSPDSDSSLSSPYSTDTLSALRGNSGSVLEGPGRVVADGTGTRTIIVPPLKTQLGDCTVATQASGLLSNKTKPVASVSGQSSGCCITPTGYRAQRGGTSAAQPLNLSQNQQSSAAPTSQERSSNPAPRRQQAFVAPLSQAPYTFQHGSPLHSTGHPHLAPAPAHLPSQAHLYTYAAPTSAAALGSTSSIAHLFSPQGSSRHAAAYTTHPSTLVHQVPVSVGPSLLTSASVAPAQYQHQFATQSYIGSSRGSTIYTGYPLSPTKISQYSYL

[4] = target: Platelet-derived growth factor receptor beta (Homo sapiens) (UniProt P09619); assay: Inhibition of human recombinant PDGFRb at 500 nM in presence of ATP by radiometric assay relative to control
Platelet-derived growth factor receptor beta (Homo sapiens), sequence (P09619 whole entry): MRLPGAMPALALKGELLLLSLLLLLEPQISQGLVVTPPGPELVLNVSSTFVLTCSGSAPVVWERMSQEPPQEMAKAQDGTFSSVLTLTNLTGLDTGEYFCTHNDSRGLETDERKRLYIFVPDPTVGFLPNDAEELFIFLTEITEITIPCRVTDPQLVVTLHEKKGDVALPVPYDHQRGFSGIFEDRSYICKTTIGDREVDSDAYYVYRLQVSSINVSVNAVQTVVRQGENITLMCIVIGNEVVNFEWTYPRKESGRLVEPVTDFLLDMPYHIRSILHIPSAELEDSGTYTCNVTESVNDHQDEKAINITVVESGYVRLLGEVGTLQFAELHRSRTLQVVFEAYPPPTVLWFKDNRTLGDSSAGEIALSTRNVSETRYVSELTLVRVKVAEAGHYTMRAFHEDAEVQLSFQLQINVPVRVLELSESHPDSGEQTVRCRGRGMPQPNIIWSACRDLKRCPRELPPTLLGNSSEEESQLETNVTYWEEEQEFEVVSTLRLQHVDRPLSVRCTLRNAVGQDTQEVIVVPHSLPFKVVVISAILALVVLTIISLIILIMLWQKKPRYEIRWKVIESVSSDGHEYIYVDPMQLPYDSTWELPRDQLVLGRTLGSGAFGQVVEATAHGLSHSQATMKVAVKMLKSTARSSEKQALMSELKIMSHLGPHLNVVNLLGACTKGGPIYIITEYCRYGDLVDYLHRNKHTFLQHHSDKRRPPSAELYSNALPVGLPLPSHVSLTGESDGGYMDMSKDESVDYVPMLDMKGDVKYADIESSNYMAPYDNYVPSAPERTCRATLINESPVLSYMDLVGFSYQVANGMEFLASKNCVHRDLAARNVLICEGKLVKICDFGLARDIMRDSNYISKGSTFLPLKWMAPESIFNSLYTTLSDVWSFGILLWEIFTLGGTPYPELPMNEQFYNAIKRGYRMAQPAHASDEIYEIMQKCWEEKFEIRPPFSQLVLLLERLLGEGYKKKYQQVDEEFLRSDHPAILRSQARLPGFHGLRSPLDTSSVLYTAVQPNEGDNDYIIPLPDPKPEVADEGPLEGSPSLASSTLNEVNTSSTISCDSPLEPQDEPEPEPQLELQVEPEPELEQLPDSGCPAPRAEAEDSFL

[5] = target: T1, Serine/threonine-protein kinase ULK1 (Homo sapiens) (UniProt O75385); assay: Inhibition of human recombinant ULK1 at 15 nM in presence of ATP by radiometric assay relative to control
T1 sequence (whole entry): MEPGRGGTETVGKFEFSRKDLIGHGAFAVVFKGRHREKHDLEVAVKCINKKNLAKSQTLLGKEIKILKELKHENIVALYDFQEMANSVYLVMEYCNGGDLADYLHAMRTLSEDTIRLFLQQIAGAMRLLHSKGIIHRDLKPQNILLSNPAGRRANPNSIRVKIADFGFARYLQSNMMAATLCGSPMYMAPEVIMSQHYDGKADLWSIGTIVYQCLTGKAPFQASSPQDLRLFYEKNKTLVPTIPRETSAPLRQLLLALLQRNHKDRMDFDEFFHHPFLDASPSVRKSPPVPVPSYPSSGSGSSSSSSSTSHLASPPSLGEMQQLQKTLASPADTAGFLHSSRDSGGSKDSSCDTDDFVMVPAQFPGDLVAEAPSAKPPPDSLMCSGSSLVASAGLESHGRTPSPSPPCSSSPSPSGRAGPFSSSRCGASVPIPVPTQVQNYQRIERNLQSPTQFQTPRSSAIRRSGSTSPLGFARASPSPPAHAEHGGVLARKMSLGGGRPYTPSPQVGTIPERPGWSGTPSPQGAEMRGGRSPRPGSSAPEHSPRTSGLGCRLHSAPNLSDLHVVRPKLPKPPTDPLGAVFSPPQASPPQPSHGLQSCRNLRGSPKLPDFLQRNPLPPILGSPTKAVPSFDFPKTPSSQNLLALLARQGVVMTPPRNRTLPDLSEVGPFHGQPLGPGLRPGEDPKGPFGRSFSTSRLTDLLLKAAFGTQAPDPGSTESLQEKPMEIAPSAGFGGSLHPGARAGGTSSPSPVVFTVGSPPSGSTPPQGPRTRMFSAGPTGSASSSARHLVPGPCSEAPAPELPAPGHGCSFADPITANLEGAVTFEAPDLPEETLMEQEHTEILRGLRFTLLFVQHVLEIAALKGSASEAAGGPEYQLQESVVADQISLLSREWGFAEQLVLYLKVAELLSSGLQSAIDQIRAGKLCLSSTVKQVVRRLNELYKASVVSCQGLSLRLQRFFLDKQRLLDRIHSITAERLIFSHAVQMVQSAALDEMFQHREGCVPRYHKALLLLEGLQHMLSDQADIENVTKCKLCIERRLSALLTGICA

[6] = target: T2, Phosphorylase b kinase gamma catalytic chain, liver/testis isoform (Homo sapiens) (UniProt P15735); assay: Inhibition of human recombinant PHKg2 at 15 nM related to control ULK1
T2 sequence (whole entry): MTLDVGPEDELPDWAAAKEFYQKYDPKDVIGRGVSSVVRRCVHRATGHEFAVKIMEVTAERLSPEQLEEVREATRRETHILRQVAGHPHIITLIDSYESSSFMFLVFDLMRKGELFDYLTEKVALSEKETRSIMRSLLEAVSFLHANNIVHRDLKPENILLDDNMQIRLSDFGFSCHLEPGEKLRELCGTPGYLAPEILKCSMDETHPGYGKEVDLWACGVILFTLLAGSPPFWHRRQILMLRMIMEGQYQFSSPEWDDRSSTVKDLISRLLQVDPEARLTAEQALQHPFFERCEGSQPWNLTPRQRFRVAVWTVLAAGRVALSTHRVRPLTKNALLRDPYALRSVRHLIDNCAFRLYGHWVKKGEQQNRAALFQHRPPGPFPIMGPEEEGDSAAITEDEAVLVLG

[7] = target: Dual specificity protein kinase CLK2 (Homo sapiens) (UniProt P49760); assay: Inhibition of human recombinant CLK2 at 40 nM related to control ULK1
Dual specificity protein kinase CLK2 (Homo sapiens), sequence (P49760 whole entry, looked up): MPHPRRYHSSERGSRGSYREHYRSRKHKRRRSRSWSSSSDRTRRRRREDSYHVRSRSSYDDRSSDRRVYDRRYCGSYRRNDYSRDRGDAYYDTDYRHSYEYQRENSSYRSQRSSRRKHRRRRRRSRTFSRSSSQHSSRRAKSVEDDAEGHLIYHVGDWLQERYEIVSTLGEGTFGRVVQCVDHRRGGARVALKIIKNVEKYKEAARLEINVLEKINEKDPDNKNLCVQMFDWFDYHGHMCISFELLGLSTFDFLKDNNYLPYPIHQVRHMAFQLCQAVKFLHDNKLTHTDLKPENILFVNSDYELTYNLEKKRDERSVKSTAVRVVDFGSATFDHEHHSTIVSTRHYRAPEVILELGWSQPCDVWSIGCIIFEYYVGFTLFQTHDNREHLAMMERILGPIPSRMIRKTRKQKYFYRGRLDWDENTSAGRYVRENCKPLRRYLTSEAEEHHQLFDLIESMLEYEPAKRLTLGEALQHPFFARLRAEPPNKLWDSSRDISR

[8] = target: Tyrosine-protein kinase Lyn (Homo sapiens) (UniProt P07948); assay: Inhibition of human recombinant LYN at 40 nM related to control ULK1
Tyrosine-protein kinase Lyn (Homo sapiens), sequence (P07948 2-512 limits assumed): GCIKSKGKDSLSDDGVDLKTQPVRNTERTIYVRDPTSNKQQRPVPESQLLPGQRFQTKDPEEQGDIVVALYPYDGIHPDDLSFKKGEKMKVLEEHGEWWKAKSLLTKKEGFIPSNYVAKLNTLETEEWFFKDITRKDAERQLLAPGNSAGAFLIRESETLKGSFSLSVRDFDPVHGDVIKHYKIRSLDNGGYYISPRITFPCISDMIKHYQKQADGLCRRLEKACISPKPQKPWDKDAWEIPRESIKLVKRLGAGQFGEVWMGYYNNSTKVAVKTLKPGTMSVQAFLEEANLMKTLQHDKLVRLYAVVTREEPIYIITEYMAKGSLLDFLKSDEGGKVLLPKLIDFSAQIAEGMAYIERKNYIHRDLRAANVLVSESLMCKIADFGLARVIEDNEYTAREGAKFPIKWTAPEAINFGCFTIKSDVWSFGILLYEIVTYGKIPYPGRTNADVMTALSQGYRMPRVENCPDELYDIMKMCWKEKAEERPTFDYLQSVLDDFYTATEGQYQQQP

[9] = target: T3, Beta-adrenergic receptor kinase 1 (Homo sapiens) (UniProt P25098); assay: Inhibition of human recombinant BARK1 at 40 nM related to control ULK1
T3 sequence (whole entry): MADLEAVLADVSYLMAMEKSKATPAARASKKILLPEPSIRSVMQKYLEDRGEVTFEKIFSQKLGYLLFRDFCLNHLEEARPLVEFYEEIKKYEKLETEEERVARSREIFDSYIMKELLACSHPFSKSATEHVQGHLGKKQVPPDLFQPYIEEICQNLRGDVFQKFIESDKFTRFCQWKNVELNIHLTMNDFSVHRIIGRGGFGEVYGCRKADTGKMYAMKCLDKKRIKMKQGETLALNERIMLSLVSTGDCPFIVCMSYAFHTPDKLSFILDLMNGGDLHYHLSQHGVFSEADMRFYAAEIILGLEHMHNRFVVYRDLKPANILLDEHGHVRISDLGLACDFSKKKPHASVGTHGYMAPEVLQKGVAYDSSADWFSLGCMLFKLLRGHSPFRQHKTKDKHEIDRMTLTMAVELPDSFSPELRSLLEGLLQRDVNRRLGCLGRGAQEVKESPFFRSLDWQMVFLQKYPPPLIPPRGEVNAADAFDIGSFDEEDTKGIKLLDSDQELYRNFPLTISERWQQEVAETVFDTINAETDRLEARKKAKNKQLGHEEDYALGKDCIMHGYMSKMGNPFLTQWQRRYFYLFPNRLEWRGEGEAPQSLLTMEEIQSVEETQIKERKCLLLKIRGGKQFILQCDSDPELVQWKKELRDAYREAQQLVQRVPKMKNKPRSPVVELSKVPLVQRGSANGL
How it was run: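 Radiometric activity assays in a panel of 327 human recombinant kinases, each run in duplicate at one inhibitor concentration. Activity remaining is expressed as percent of vehicle control, and percent inhibition is calculated as 100% minus percent activity remaining.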

[10] = target: SRSF protein kinase 2 (Homo sapiens) (UniProt P78362); assay: Inhibition of human recombinant SRPK2 at 40 nM related to control ULK1
[11] = target: Serine/threonine-protein kinase PAK 3 (Homo sapiens) (UniProt O75914); assay: Inhibition of human recombinant PAK3 at 40 nM related to control ULK1
Serine/threonine-protein kinase PAK 3 (Homo sapiens), sequence (O75914 whole entry, looked up): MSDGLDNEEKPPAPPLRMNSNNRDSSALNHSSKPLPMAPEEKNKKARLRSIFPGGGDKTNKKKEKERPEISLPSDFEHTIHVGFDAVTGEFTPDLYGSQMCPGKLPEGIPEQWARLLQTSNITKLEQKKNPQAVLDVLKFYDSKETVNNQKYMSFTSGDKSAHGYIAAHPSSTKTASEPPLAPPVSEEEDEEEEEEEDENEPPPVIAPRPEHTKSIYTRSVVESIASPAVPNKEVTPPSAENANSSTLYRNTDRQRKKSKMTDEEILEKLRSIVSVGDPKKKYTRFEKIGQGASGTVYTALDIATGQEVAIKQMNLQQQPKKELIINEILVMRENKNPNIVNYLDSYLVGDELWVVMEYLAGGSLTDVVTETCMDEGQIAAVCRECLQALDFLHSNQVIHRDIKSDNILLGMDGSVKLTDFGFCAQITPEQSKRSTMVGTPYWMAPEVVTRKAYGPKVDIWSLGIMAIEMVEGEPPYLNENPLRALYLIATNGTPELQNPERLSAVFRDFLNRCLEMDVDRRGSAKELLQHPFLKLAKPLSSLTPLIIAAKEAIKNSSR

Serine/threonine-protein kinase PLK2 (Homo sapiens), sequence (Q9NYY3 whole entry, looked up, canonical isoform): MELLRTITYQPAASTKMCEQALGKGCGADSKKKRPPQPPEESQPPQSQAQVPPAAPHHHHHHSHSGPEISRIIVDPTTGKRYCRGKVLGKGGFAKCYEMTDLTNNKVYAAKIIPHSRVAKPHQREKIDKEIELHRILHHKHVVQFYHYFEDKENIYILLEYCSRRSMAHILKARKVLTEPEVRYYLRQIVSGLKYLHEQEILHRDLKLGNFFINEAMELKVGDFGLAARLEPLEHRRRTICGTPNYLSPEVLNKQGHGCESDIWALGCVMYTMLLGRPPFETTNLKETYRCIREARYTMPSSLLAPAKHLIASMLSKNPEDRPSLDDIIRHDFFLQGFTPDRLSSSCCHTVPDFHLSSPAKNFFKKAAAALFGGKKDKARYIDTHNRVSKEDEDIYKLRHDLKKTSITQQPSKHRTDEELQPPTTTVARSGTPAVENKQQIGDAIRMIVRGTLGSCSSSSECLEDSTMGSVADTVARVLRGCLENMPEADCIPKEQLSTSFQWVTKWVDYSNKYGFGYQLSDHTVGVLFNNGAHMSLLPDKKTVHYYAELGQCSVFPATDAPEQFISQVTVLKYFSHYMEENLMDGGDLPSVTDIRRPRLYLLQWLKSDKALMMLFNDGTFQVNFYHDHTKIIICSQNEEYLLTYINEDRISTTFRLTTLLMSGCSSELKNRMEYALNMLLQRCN

inhibition [1]: 4%
inhibition [2]: 0%
fold change (FC) [3]: 0.04
inhibition [4]: 0%
SMILES: CNC(=O)c1ccccc1Oc1nc(Nc2cc(OC)c(OC)c(OC)c2)ncc1Br

inhibition [5]: 88%
fold change (FC) [6]: 0.1
SMILES: CC(C)[C@H](NC(=O)c1cc(-c2cnn3cc(-c4ccc(OCCN5CCCCC5)cc4)cnc23)cs1)C(F)(F)F

fold change (FC) [7]: 0.26
fold change (FC) [8]: 0.25
fold change (FC) [9]: 0.04
fold change (FC) [10]: 0.01
fold change (FC) [11]: 0
SMILES: O=C(N[C@@H](C1CC1)C(F)(F)F)c1cc(-c2cnn3cc(-c4ccc(F)cc4)cnc23)cs1
